Laboratory results from ChEMBL document CHEMBL1149276, “Inhibition of Streptococcus suis adhesion by dendritic galabiose compounds at low nanomolar concentration” (J Med Chem, 2004).
pIC50: −log10 of the molar value. Converted amounts (≈) assume the structure as drawn.

Experiments:
Streptococcus suis [1] = assay: Inhibition of Streptococcus suis 628 mediated hemagglutinination of human erythrocytes; format: functional
Outline: (§1)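 S. suis grown in THY broth at 37 °C without shaking. Twofold dilutions of galabiose compound were preincubated with equal volumes of bacteria for 5 min at room temperature. Then 5% sialidase-treated human erythrocytes were added. After 1 h on ice, agglutination was scored visually. MIC was taken as the lowest concentration giving complete inhibition.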

Streptococcus suis [2] = assay: Relative potency against Streptococcus suis 628 mediated hemagglutinination of human erythrocytes measured as IC50 for monovalent galobiose compound to the multivalent compound; format: functional
Outline: (§2)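 Hemagglutination MIC read-out. Bacteria (THY broth, 37 °C, static) were preincubated 5 min at room temperature with twofold inhibitor dilutions. Sialidase-treated 5% human erythrocytes were added and agglutination was scored visually after 1 h on ice. Potency is expressed relative to the monovalent reference galabioside.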

Streptococcus suis [3] = assay: Inhibition of Streptococcus suis 836 mediated hemagglutinination of human erythrocytes; format: functional; outline: as §1
Streptococcus suis [4] = assay: Relative potency against Streptococcus suis 836 mediated hemagglutinination of human erythrocytes measured as IC50 for monovalent galobiose compound to the multivalent compound; format: functional; outline: as §2
Streptococcus suis [5] = assay: Inhibition of Streptococcus suis 628 binding to pigeon ovomucoid by surface plasmon resonance assay; format: functional, organism-based
Outline: (§3)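 SPR competition format. S. suis was cultured in THY broth at 37 °C without shaking. Bacteria were incubated 5 min with inhibitor dilutions in HBS-P buffer, then injected over the sensor chip. The surface was regenerated with 10 mM NaOH between injections. Data from repeated experiments were normalized 0–100 to build inhibition curves. Line 7 expresses potency relative to the monovalent reference.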

Streptococcus suis [6] = assay: Relative potency for against treptococcus suis 628 binding to pigeon ovomucoid by surface plasmon resonance assay measured as IC50 for monovalent galobiose compound to the multivalent compound; format: functional; outline: as §3
Streptococcus suis [7] = assay: Inhibition of Streptococcus suis 628 binding to pigeon ovomucoid by ELISA; format: functional, organism-based

SMILES | MIC (Streptococcus suis [1]) [µM] | MIC (Streptococcus suis [3]) [µM] | pIC50 (Streptococcus suis [5]) | pIC50 (Streptococcus suis [7]) | Ratio IC50 (Streptococcus suis [2]) | Ratio IC50 (Streptococcus suis [4]) | Ratio IC50 (Streptococcus suis [6])
O=C(COCC(=O)NCCCO[C@@H]1O[C@H](CO)[C@H](O[C@H]2O[C@H](CO)[C@H](O)[C@H](O)[C@H]2O)[C@H](O)[C@H]1O)NCC#Cc1ccc(C#CCNC(=O)COCC(=O)NCCCO[C@@H]2O[C@H](CO)[C@H](O[C@H]3O[C@H](CO)[C@H](O)[C@H](O)[C@H]3O)[C@H](O)[C@H]2O)cc1 | 0.007 (≈ 0.00825 µg/mL) | 0.09 (≈ 0.106 µg/mL) | 6.51 |  | 128 | 18 | 6
COC(=O)c1cccc(OCCNC(=O)COCC(=O)NCCCO[C@@H]2O[C@H](CO)[C@H](O[C@H]3O[C@H](CO)[C@H](O)[C@H](O)[C@H]3O)[C@H](O)[C@H]2O)c1 | 0.9 (≈ 0.623 µg/mL) | 1.6 (≈ 1.11 µg/mL) | 5.74 | 4.35 |  |  | 
O=C(COCC(=O)NCCCO[C@@H]1O[C@H](CO)[C@H](O[C@H]2O[C@H](CO)[C@H](O)[C@H](O)[C@H]2O)[C@H](O)[C@H]1O)NCC#Cc1cccc(C#CCNC(=O)COCC(=O)NCCCO[C@@H]2O[C@H](CO)[C@H](O[C@H]3O[C@H](CO)[C@H](O)[C@H](O)[C@H]3O)[C@H](O)[C@H]2O)c1 | 0.004 (≈ 0.00472 µg/mL) | 0.05 (≈ 0.059 µg/mL) | 6.53 |  | 225 | 32 | 6
O=C(CCN(CCNC(=O)CCN(CCC(=O)NCCN(CCC(=O)NCCNC(=O)COCC(=O)NCCCO[C@@H]1O[C@H](CO)[C@H](O[C@H]2O[C@H](CO)[C@H](O)[C@H](O)[C@H]2O)[C@H](O)[C@H]1O)CCC(=O)NCCNC(=O)COCC(=O)NCCCO[C@@H]1O[C@H](CO)[C@H](O[C@H]2O[C@H](CO)[C@H](O)[C@H](O)[C@H]2O)[C@H](O)[C@H]1O)CCN(CCC(=O)NCCN(CCC(=O)NCCNC(=O)COCC(=O)NCCCO[C@@H]1O[C@H](CO)[C@H](O[C@H]2O[C@H](CO)[C@H](O)[C@H](O)[C@H]2O)[C@H](O)[C@H]1O)CCC(=O)NCCNC(=O)COCC(=O)NCCCO[C@@H]1O[C@H](CO)[C@H](O[C@H]2O[C@H](CO)[C@H](O)[C@H](O)[C@H]2O)[C@H](O)[C@H]1O)CCC(=O)NCCN(CCC(=O)NCCNC(=O)COCC(=O)NCCCO[C@@H]1O[C@H](CO)[C@H](O[C@H]2O[C@H](CO)[C@H](O)[C@H](O)[C@H]2O)[C@H](O)[C@H]1O)CCC(=O)NCCNC(=O)COCC(=O)NCCCO[C@@H]1O[C@H](CO)[C@H](O[C@H]2O[C@H](CO)[C@H](O)[C@H](O)[C@H]2O)[C@H](O)[C@H]1O)CCC(=O)NCCNC(=O)COCC(=O)NCCCO[C@@H]1O[C@H](CO)[C@H](O[C@H]2O[C@H](CO)[C@H](O)[C@H](O)[C@H]2O)[C@H](O)[C@H]1O)NCCNC(=O)COCC(=O)NCCCO[C@@H]1O[C@H](CO)[C@H](O[C@H]2O[C@H](CO)[C@H](O)[C@H](O)[C@H]2O)[C@H](O)[C@H]1O | 0.0003 (≈ 0.00162 µg/mL) | 0.002 (≈ 0.0108 µg/mL) | 8.15 |  | 3000 | 800 | 256

Further lines, with some results ahead:

MIC (Streptococcus suis [1]) [µM] | MIC (Streptococcus suis [3]) [µM] | pIC50 (Streptococcus suis [5]) | pIC50 (Streptococcus suis [7]) | SMILES | Ratio IC50 (Streptococcus suis [2]) | Ratio IC50 (Streptococcus suis [4]) | Ratio IC50 (Streptococcus suis [6])
0.009 (≈ 0.017 µg/mL) | 0.1 (≈ 0.189 µg/mL) | 6.81 |  | COC(=O)c1cc(OCCNC(=O)COCC(=O)NCCCOCCOCCOCCCNC(=O)COCC(=O)NCCCO[C@@H]2O[C@H](CO)[C@H](O[C@H]3O[C@H](CO)[C@H](O)[C@H](O)[C@H]3O)[C@H](O)[C@H]2O)cc(OCCNC(=O)COCC(=O)NCCCOCCOCCOCCCNC(=O)COCC(=O)NCCCO[C@@H]2O[C@H](CO)[C@H](O[C@H]3O[C@H](CO)[C@H](O)[C@H](O)[C@H]3O)[C@H](O)[C@H]2O)c1 | 100 | 16 | 12
0.002 (≈ 0.00538 µg/mL) | 0.04 (≈ 0.108 µg/mL) | 8.15 |  | COC(=O)c1cc(OCCNC(=O)c2cc(OCCNC(=O)COCC(=O)NCCCO[C@@H]3O[C@H](CO)[C@H](O[C@H]4O[C@H](CO)[C@H](O)[C@H](O)[C@H]4O)[C@H](O)[C@H]3O)cc(OCCNC(=O)COCC(=O)NCCCO[C@@H]3O[C@H](CO)[C@H](O[C@H]4O[C@H](CO)[C@H](O)[C@H](O)[C@H]4O)[C@H](O)[C@H]3O)c2)cc(OCCNC(=O)c2cc(OCCNC(=O)COCC(=O)NCCCO[C@@H]3O[C@H](CO)[C@H](O[C@H]4O[C@H](CO)[C@H](O)[C@H](O)[C@H]4O)[C@H](O)[C@H]3O)cc(OCCNC(=O)COCC(=O)NCCCO[C@@H]3O[C@H](CO)[C@H](O[C@H]4O[C@H](CO)[C@H](O)[C@H](O)[C@H]4O)[C@H](O)[C@H]3O)c2)c1 | 450 | 40 | 256
0.006 (≈ 0.0075 µg/mL) | 0.07 (≈ 0.0874 µg/mL) | 6.63 |  | COC(=O)c1cc(OCCNC(=O)COCC(=O)NCCCO[C@@H]2O[C@H](CO)[C@H](O[C@H]3O[C@H](CO)[C@H](O)[C@H](O)[C@H]3O)[C@H](O)[C@H]2O)cc(OCCNC(=O)COCC(=O)NCCCO[C@@H]2O[C@H](CO)[C@H](O[C@H]3O[C@H](CO)[C@H](O)[C@H](O)[C@H]3O)[C@H](O)[C@H]2O)c1 | 150 | 22 | 8
